In this assay the target is Aspartyl aminopeptidase (Homo sapiens) (UniProt Q9ULA0). As to the kind of experiment: inhibition of human DNPEP peptide cleavage – biochemical, QFRET fluorogenic substrate, set 2, counter-screen for PfM18AAP inhibitor project, dose response (AID 602221). The note with it: recombinant hM18AAP, H-Glu-NHMec fluorogenic cleavage; for inhibition: at 100 µM (top of the series). Summed up:
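Material – recombinant human M18 aspartyl aminopeptidase · Amount – hM18AAP at 5 µg/mL final · Reagent – 0.1 mM H-Glu-NHMec as fluorogenic peptide substrate · Incubation – 90 min reaction, room temperature · Technique – fluorescence at 370 nm excitation, 460 nm emission · Read-out – % inhibition and IC50, curve bounds fixed 0–100 · Benchmarks – no-enzyme background wells as reference · Repeats – triplicate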

From PubChem BioAssay AID602221 (Southern Research Specialized Biocontainment Screening …, 2012) come the findings set out here.

Activity calls are given as the source filed them.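 How the source made its calls: active means inhibition of 30% or more at any tested concentration; inactive means the rest.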

Turning to `CN1CCN(CCc2ccc(O)c(O)c2)CC1`, the IC50 was 29.3 µM. On to `CN1CCN(c2nc(-c3ccc(O)c(O)c3)cs2)CC1`, for which the 50% inhibitory concentration (IC50) is 3.7 µM. On to `COc1ccc(CCCN2CCN(C)CC2)cc1OC`, for which the inhibition entry is “inactive”. For `Oc1ccc(-c2csc(Nc3ncccn3)n2)cc1O`, the IC50 is 2.25 µM. In the case of `Oc1ccc(CCNc2ccnc3ccccc23)cc1O`, the IC50 is 7.26 µM. Still for that read-out and setting: for `Oc1ccc(-c2csc(NC3CCCC3)n2)cc1O` the value was 4.78 µM. Regarding `Oc1ccc(CCNc2c3ccccc3nc3ccccc23)cc1O`, the IC50 is 0.95 µM. For `CCc1ccc(NC(=O)Cc2nc(-c3ccc(O)c(O)c3)cs2)cc1`, the IC50 is 6.04 µM. Regarding `COc1ccc(CCNC(c2ccccc2)c2ccccc2)cc1OC`, the inhibition result was “inactive”. With `CN1CCN(CCCc2ccc(O)c(O)c2)CC1`, the IC50 is 6.49 µM.
